pEC50, pIC50: −log10 of the molar value. Calls of active or inactive are those of the source. The calls are words filed in the database; no cut-off is given here.
Legend:
[1] = target: T1, Protein deacetylase HDAC6 (Homo sapiens) (UniProt Q9UBN7); assay: Inhibition of HDAC6 in human HeLaS3 cells at 5 uM preincubated for 15 mins followed by HDAC-Glo substrate addition measured after 30 to 45 mins by ELISA; format: cell-based; conditions: HeLa S3
T1 sequence (whole entry): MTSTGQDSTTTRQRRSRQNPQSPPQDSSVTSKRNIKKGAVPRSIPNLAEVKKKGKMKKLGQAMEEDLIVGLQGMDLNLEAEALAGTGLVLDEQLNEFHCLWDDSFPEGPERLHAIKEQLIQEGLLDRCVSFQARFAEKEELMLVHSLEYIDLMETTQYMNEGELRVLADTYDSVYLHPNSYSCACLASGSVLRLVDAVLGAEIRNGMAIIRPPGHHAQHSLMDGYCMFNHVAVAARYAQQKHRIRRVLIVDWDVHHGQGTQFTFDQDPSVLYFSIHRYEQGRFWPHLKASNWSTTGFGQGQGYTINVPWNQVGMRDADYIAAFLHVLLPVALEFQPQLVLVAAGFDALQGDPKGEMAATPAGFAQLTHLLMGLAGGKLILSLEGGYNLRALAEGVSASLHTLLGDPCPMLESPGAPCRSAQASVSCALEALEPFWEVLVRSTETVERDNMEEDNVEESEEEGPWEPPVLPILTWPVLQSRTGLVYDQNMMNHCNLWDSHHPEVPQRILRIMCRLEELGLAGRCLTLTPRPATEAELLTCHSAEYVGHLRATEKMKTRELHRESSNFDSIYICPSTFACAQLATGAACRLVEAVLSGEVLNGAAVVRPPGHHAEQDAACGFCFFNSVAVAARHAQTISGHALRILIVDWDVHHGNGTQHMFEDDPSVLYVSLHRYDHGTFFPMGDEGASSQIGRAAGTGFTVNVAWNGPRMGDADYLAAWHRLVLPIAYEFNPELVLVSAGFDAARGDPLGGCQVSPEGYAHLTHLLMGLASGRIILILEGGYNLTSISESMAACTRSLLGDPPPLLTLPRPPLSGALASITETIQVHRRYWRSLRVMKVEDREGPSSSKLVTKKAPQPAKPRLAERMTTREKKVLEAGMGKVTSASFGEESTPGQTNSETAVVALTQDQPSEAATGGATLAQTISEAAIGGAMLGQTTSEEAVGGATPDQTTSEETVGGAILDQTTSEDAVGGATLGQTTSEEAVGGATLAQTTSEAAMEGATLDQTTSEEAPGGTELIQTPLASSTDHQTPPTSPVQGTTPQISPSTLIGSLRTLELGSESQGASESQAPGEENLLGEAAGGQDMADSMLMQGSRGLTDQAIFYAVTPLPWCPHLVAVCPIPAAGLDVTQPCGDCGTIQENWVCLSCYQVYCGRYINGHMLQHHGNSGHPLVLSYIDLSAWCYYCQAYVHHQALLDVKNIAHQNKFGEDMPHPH
Summary of the method: (§1)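 ELISA-based HDAC activity assay using mammalian-derived HDAC1, -2, -3 and -6. Each analogue was screened at a single concentration, 5 or 10 μM. Data are mean percent deacetylase activity from at least three independent trials with standard error.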

[2] = tested on: HeLa S3; assay: Selectivity ratio of IC50 for HDAC3 in human HeLaS3 cells to IC50 for HDAC6 in human HeLaS3 cells; format: cell-based
Summary of the method: (§2)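 Ratio of IC50 values measured with the ELISA-based HDAC activity assay using mammalian-derived HDAC isoforms. Each IC50 is the mean of at least two independent trials with standard error.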

[3] = tested on: HeLa S3; assay: Selectivity ratio of IC50 for HDAC3 in human HeLaS3 cells to IC50 for full length human C-terminal His-tag HDAC8 expressed in baculovirus expression system
[4] = target: Histone deacetylase 1 (Homo sapiens, UniProt Q13547); assay: Inhibition of HDAC1 in human HeLaS3 cells preincubated for 15 mins followed by HDAC-Glo substrate addition measured after 30 to 45 mins by ELISA; format: cell-based, HeLa S3
Sequence of Histone deacetylase 1 (Q13547 whole entry): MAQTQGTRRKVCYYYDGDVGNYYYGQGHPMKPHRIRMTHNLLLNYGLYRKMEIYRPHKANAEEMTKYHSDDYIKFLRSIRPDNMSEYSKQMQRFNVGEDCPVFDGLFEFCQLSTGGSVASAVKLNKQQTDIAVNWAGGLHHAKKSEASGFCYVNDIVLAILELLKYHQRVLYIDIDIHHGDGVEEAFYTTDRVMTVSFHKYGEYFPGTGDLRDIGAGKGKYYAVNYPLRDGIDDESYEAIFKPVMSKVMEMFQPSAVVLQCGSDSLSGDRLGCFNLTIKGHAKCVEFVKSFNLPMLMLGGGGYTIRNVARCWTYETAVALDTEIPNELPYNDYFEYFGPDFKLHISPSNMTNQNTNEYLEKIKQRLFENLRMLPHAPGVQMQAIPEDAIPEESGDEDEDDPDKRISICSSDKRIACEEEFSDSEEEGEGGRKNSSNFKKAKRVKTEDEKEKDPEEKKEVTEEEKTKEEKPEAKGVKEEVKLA

[5] = tested on: HeLa S3; assay: Selectivity ratio of IC50 for HDAC1 in human HeLaS3 cells to IC50 for HDAC6 in human HeLaS3 cells; format: cell-based; summary of the method: as §2
[6] = cells; format: functional, cell-based; conditions: Homo sapiens, U-937, 44 h
[7] = Cytotoxicity against human Jurkat cells assessed as cell viability at 10 uM after 44 hrs by MTT assay relative to control; format: functional; conditions: read-out: Activity
Summary of the method: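 MTT viability assay in Jurkat cells at 1 and 10 μM. Data are mean percent viability from at least three independent trials with standard error.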

[8] = tested on: HeLa S3; assay: Selectivity ratio of IC50 for HDAC2 in human HeLaS3 cells to IC50 for HDAC6 in human HeLaS3 cells; format: cell-based; summary of the method: as §2
[9] = tested on: HeLa S3; assay: Selectivity ratio of IC50 for HDAC1 in human HeLaS3 cells to IC50 for full length human C-terminal His-tag HDAC8 expressed in baculovirus expression system
[10] = target: T1, Protein deacetylase HDAC6 (Homo sapiens); assay: Inhibition of HDAC6 in human U937 cells assessed as increase in alpha-tubulin acetylation at Lys-40 residue after 18 hrs by Western blot method; format: cell-based; conditions: U-937
Summary of the method: (§3)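 U937 myeloid leukemia cells were treated with compound, with a 1% DMSO control. For the concentration series the range was 10–60 μM. Cells were then lysed, run on SDS-PAGE and Western blotted for acetyl-α-tubulin and acetyl-histone H3, with GAPDH as load control. Band intensities were quantified as fold increase, given as mean of four independent trials with standard error.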

[11] = tested on: HeLa S3; assay: Selectivity ratio of IC50 for HDAC2 in human HeLaS3 cells to IC50 for full length human C-terminal His-tag HDAC8 expressed in baculovirus expression system
[12] = target: Histone deacetylase 3 (Homo sapiens, UniProt O15379); assay: Inhibition of HDAC3 in human HeLaS3 cells preincubated for 15 mins followed by HDAC-Glo substrate addition measured after 30 to 45 mins by ELISA; format: cell-based, HeLa S3
Sequence of Histone deacetylase 3 (O15379 whole entry): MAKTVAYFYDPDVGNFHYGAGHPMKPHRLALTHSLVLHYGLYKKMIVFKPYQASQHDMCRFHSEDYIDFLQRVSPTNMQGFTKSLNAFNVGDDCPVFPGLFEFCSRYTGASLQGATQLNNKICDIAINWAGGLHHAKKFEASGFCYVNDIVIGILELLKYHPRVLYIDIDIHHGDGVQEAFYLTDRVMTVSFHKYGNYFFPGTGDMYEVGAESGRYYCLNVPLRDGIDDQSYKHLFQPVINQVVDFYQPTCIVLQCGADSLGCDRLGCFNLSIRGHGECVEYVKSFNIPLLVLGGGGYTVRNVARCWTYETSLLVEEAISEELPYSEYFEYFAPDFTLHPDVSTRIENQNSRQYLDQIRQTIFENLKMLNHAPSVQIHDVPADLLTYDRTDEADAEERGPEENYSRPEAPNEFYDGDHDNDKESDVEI

[13] = target: T1, Protein deacetylase HDAC6 (Homo sapiens); assay: Inhibition of HDAC6 in human U937 cells assessed as increase in alpha-tubulin acetylation at Lys-40 residue at 30 uM after 18 hrs by Western blot method; format: cell-based; conditions: U-937; summary of the method: as §3
[14] = cells; format: functional, cell-based; conditions: Homo sapiens, MOLM-13, 44 h
[15] = cells; format: functional, cell-based; conditions: Homo sapiens, Jurkat, 44 h
[16] = target: T2, Histone deacetylase 8 (Homo sapiens, UniProt Q9BY41); assay: Inhibition of full length human C-terminal His-tag HDAC8 expressed in baculovirus expression system preincubated for 15 mins followed by HDAC-Glo substrate addition measured after 30 to 45 mins by ELISA
T2 sequence (Q9BY41 whole entry): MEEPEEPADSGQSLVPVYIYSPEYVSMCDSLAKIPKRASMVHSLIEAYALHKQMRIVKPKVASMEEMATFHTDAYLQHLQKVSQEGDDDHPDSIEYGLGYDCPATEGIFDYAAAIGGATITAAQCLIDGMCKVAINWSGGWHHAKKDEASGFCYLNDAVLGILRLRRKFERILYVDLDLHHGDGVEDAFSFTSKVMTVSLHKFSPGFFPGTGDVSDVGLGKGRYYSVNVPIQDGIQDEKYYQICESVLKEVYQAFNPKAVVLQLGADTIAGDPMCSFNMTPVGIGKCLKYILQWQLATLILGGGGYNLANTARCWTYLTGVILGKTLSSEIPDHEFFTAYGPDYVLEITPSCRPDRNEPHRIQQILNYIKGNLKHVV

[17] = target: Histone deacetylase 2 (Homo sapiens, UniProt Q92769); assay: Inhibition of HDAC2 in human HeLaS3 cells preincubated for 15 mins followed by HDAC-Glo substrate addition measured after 30 to 45 mins by ELISA; format: cell-based, HeLa S3
Sequence of Histone deacetylase 2 (Q92769 whole entry): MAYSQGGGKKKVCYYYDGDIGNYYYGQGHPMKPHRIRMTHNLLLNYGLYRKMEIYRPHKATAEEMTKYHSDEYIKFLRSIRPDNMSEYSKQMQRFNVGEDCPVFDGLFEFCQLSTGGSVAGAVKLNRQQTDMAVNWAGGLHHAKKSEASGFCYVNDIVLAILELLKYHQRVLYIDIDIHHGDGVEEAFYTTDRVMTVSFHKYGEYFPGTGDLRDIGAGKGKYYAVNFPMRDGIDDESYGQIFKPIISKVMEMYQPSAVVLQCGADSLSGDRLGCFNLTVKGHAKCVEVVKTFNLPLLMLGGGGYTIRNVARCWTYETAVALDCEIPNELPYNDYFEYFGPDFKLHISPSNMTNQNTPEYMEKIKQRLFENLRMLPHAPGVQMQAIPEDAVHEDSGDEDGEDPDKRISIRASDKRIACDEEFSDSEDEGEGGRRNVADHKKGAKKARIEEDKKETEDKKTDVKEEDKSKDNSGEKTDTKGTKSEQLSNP

[18] = target: T3, Protein deacetylase HDAC6 (Homo sapiens, UniProt Q9UBN7); assay: Inhibition of HDAC6 in human HeLaS3 cells preincubated for 15 mins followed by HDAC-Glo substrate addition measured after 30 to 45 mins by ELISA; format: cell-based, HeLa S3
T3 sequence (Q9UBN7 whole entry): T1 sequence (whole entry)

[19] = target: T1, Protein deacetylase HDAC6 (Homo sapiens); assay: Inhibition of HDAC6 in human HeLaS3 cells at 10 uM preincubated for 15 mins followed by HDAC-Glo substrate addition measured after 30 to 45 mins by ELISA; format: cell-based; conditions: HeLa S3; summary of the method: as §1

SMILES	inhibition [1]	Ratio IC50 [3]	pIC50 [4]	Ratio IC50 [9]	Ratio IC50 [11]	pIC50 [12]	pIC50 [16]	pIC50 [17]	other results
C=CCC(CCCCCC(=O)Nc1ccccc1)C(=O)NO (stereo not drawn)	Active								
CCCCCCC(CCCCCC(=O)Nc1ccccc1)C(=O)NO (stereo not drawn)	Active	49 to 300	3.74	49 to 300	49 to 300	4.01	5.70	3.74	Ratio IC50 [2]: 49 to 300; Ratio IC50 [5]: 49 to 300; pEC50 [6]: 4.86; viability at 10 µM [7]: 47%; Ratio IC50 [8]: 49 to 300; inhibition [10]: Dose-dependent effect; inhibition [13]: Active; pEC50 [14]: 4.98; pEC50 [15]: 4.93; pIC50 [18]: 6.22
CCCC(CCCCCC(=O)Nc1ccccc1)C(=O)NO (stereo not drawn)	Active								
C#CCC(CCCCCC(=O)Nc1ccccc1)C(=O)NO (stereo not drawn)	Active								
CC(CCCCCC(=O)Nc1ccccc1)C(=O)NO (stereo not drawn)	Active								
CCC(CCCCCC(=O)Nc1ccccc1)C(=O)NO (stereo not drawn)	Active								
CCCCC(CCCCCC(=O)Nc1ccccc1)C(=O)NO (stereo not drawn)									inhibition [19]: Active
CCCCCC[C@@H](CCCCCC(=O)Nc1ccccc1)C(=O)NO		106 to 187	3.48	106 to 187	106 to 187	3.28	5.51	3.24	
O=C(CCCCCC(Cc1ccccc1)C(=O)NO)Nc1ccccc1 (stereo not drawn)	Active	33 to 92	4.08	33 to 92	33 to 92	4.04	5.92	3.96	Ratio IC50 [2]: 33 to 92; Ratio IC50 [5]: 33 to 92; Ratio IC50 [8]: 33 to 92; inhibition [13]: Active; pIC50 [18]: 5.82
CCCCCC(CCCCCC(=O)Nc1ccccc1)C(=O)NO (stereo not drawn)	Active	33 to 92	4.32	33 to 92	33 to 92	4.37	5.89	4.24	Ratio IC50 [2]: 33 to 92; Ratio IC50 [5]: 33 to 92; Ratio IC50 [8]: 33 to 92; inhibition [13]: Active; pIC50 [18]: 6.07
CCCCCC[C@H](CCCCCC(=O)Nc1ccccc1)C(=O)NO							6.15		
